Assay results as given in ChEMBL document CHEMBL1141317, “Pavietin, a coumarin from Aesculus pavia with antifungal activity” (2007).

Legend:
Botrytis [1] = test: Antifungal activity against Botrytis cinerea assessed as mycelial growth at 200 umol/L by filter disk method relative to control; type: functional; details: in the assay text read “by incorporation into PDA growth medium” for “by filter disk method”
In short: (§1)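 Agar-incorporation assay rather than disk. Compound in a few drops of DMSO, ultrafiltered and added to autoclaved, still-molten PDA at 50, 100 or 200 μmol L⁻¹. 1 cm mycelial plugs inoculated, 40 dishes per treatment per species. Grown 3 days at 22 °C in darkness. Mycelial growth expressed as % of DMSO-only controls (100%). Student–Neumann–Keuls test, p = 0.05.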

Trichoderma viride [2] = test: Antifungal activity against Trichoderma viride assessed as mycelial growth at 50 umol/L by filter disk method relative to control; type: functional; details: in the assay text read “by incorporation into growth medium” for “by filter disk method”; in short: as §1
Botrytis [3] = test: Antifungal activity against Botrytis cinerea assessed as mycelial growth at 50 umol/L by filter disk method relative to control; type: functional; details: in the assay text read “by incorporation into PDA growth medium” for “by filter disk method”; in short: as §1
Trichoderma viride [4] = test: Antifungal activity against Trichoderma viride assessed as mycelial growth at 200 umol/L by filter disk method relative to control; type: functional; details: in the assay text read “by incorporation into growth medium” for “by filter disk method”; in short: as §1
Guignardia aesculi [5] = test: Antifungal activity against Guignardia aesculi assessed as mycelial growth at 200 umol/L by filter disk method relative to control; type: functional; details: in the assay text read “by incorporation into growth medium” for “by filter disk method”; in short: as §1
Guignardia aesculi [6] = test: Antifungal activity against Guignardia aesculi assessed as mycelial growth at 0.15 mg/disk by filter disk method relative to control; type: functional
In short: (§2)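 Compound dissolved in a few drops of absolute EtOH and loaded onto 5 mm paper disks at 0.15, 1.5 or 15 mg per disk. Disks placed on PDA in 12 cm Petri dishes, 30 dishes per treatment per species. Inhibition zones measured in mm after 3 days at 27 °C. EtOH-only disk as control. Growth given as % of control (100%). Student–Neumann–Keuls test, p = 0.05.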

Guignardia aesculi [7] = test: Antifungal activity against Guignardia aesculi assessed as mycelial growth at 1.5 mg/disk by filter disk method relative to control; type: functional; in short: as §2
Alternaria dianthi [8] = test: Antifungal activity against Alternaria dianthi assessed as mycelial growth at 100 umol/L by filter disk method relative to control; type: functional; details: in the assay text read “by incorporation into growth medium” for “by filter disk method”; in short: as §1
[9] = test system: Fusarium oxysporum f. sp. dianthi; test: Antifungal activity against Fusarium oxysporum dianthi assessed as mycelial growth at 200 umol/L by […] relative to control; type: functional; in short: as §1
Polyporus [10] = test: Antifungal activity against Polyporus marginatus assessed as mycelial growth at 50 umol/L by filter disk method relative to control; type: functional; details: in the assay text read “by incorporation into growth medium” for “by filter disk method”; in short: as §1
Botrytis [11] = test: Antifungal activity against Botrytis cinerea assessed as mycelial growth at 100 umol/L by filter disk method relative to control; type: functional; details: in the assay text read “by incorporation into PDA growth medium” for “by filter disk method”; in short: as §1
Alternaria alternata [12] = test: Antifungal activity against Alternaria alternata assessed as mycelial growth at 50 umol/L by filter disk method relative to control; type: functional; details: in the assay text read “by incorporation into growth medium” for “by filter disk method”; in short: as §1
Aspergillus niger [13] = test: Antifungal activity against Aspergillus niger assessed as mycelial growth at 200 umol/L by filter disk method relative to control; type: functional; details: in the assay text read “by incorporation into growth medium” for “by filter disk method”; in short: as §1
Fusarium basilici [14] = test: Antifungal activity against Fusarium basilici assessed as mycelial growth at 0.15 mg/disk by filter disk method relative to control
Fulvia fulva [15] = test: Antifungal activity against Cladosporium fulvum assessed as mycelial growth at 100 umol/L by filter disk method relative to control; type: functional; details: in the assay text read “by incorporation into PDA growth medium” for “by filter disk method”; in short: as §1
Fusarium basilici [16] = test: Antifungal activity against Fusarium basilici assessed as mycelial growth at 15 mg/disk by filter disk method relative to control
Alternaria dianthi [17] = test: Antifungal activity against Alternaria dianthi assessed as mycelial growth at 200 umol/L by filter disk method relative to control; type: functional; details: in the assay text read “by incorporation into growth medium” for “by filter disk method”; in short: as §1
Globisporangium ultimum [18] = test: Antifungal activity against Pythium ultimum assessed as mycelial growth at 0.15 mg/disk by filter disk method relative to control; type: functional; in short: as §2
Polyporus [19] = test: Antifungal activity against Polyporus marginatus assessed as mycelial growth at 100 umol/L by filter disk method relative to control; type: functional; details: in the assay text read “by incorporation into growth medium” for “by filter disk method”; in short: as §1
[20] = Antifungal activity against Polyporus marginatus assessed as mycelial growth at 200 umol/L by filter disk method relative to control; type: functional; details: in the assay text read “by incorporation into growth medium” for “by filter disk method”; in short: as §1
Globisporangium ultimum [21] = test: Antifungal activity against Pythium ultimum assessed as mycelial growth at 1.5 mg/disk by filter disk method relative to control; type: functional; in short: as §2
Trichoderma viride [22] = test: Antifungal activity against Trichoderma viride assessed as mycelial growth at 100 umol/L by filter disk method relative to control; type: functional; details: in the assay text read “by incorporation into growth medium” for “by filter disk method”; in short: as §1
[23] = Antifungal activity against Fusarium oxysporum dianthi assessed as mycelial growth at 50 umol/L […] relative to control; type: functional; details: Fusarium oxysporum f. sp. dianthi; in short: as §1
Fusarium basilici [24] = test: Antifungal activity against Fusarium basilici assessed as mycelial growth at 1.5 mg/disk by filter disk method relative to control
[25] = test system: Fusarium oxysporum f. sp. dianthi; test: Antifungal activity against Fusarium oxysporum dianthi assessed as mycelial growth at 100 umol/L by […] relative to control; type: functional; in short: as §1
Rhizopus stolonifer [26] = test: Antifungal activity against Rhizopus stolonifer assessed as mycelial growth at 50 umol/L by […] relative to control; type: functional; in short: as §1
Fulvia fulva [27] = test: Antifungal activity against Cladosporium fulvum assessed as mycelial growth at 200 umol/L […] relative to control; type: functional; in short: as §1
Alternaria dianthi [28] = test: Antifungal activity against Alternaria dianthi assessed as mycelial growth at 50 umol/L by filter disk method relative to control; type: functional; details: in the assay text read “by incorporation into growth medium” for “by filter disk method”; in short: as §1
Penicillium expansum [29] = test: Antifungal activity against Penicillium expansum assessed as mycelial growth at 50 umol/L […] relative to control; type: functional; in short: as §1
Guignardia aesculi [30] = test: Antifungal activity against Guignardia aesculi assessed as mycelial growth at 100 umol/L by filter disk method relative to control; type: functional; details: in the assay text read “by incorporation into the growth medium” for “by filter disk method”; in short: as §1
Penicillium expansum [31] = test: Antifungal activity against Penicillium expansum assessed as mycelial growth at 100 umol/L […] relative to control; type: functional; in short: as §1
Globisporangium ultimum [32] = test: Antifungal activity against Pythium ultimum assessed as mycelial growth at 15 mg/disk by filter disk method relative to control; type: functional; in short: as §2
Aspergillus niger [33] = test: Antifungal activity against Aspergillus niger assessed as mycelial growth at 50 umol/L by filter disk method relative to control; type: functional; details: in the assay text read “by incorporation into growth medium” for “by filter disk method”; in short: as §1
[34] = Antifungal activity against Rhizopus stolonifer assessed as mycelial growth at 100 umol/L […] relative to control; type: functional; in short: as §1
Penicillium expansum [35] = test: Antifungal activity against Penicillium expansum assessed as mycelial growth at 200 umol/L […] relative to control; type: functional; in short: as §1
Guignardia aesculi [36] = test: Antifungal activity against Guignardia aesculi assessed as mycelial growth at 50 umol/L by […] relative to control; type: functional; in short: as §1
Alternaria alternata [37] = test: Antifungal activity against Alternaria alternata assessed as mycelial growth at 100 umol/L by filter disk method relative to control; type: functional; details: in the assay text read “by incorporation into growth medium” for “by filter disk method”; in short: as §1
Fulvia fulva [38] = test: Antifungal activity against Cladosporium fulvum assessed as mycelial growth at 50 umol/L by filter disk method relative to control; type: functional; details: in the assay text read “by incorporation into PDA growth medium” for “by filter disk method”; in short: as §1
Rhizopus stolonifer [39] = test: Antifungal activity against Rhizopus stolonifer assessed as mycelial growth at 200 umol/L […] relative to control; type: functional; in short: as §1
Alternaria alternata [40] = test: Antifungal activity against Alternaria alternata assessed as mycelial growth at 200 umol/L by filter disk method relative to control; type: functional; details: in the assay text read “by incorporation into growth medium” for “by filter disk method”; in short: as §1
Guignardia aesculi [41] = test: Antifungal activity against Guignardia aesculi assessed as mycelial growth at 15 mg/disk by filter disk method relative to control; type: functional; in short: as §2
Aspergillus niger [42] = test: Antifungal activity against Aspergillus niger assessed as mycelial growth at 100 umol/L by filter disk method relative to control; type: functional; details: in the assay text read “by incorporation into growth medium” for “by filter disk method”; in short: as §1

CC[C@@H](CO)COc1cc2c(C)cc(=O)oc2cc1O [PAVIETIN]
Activity (Botrytis [1]): 51.4% | Activity (Trichoderma viride [2]): 78.8% | Activity (Botrytis [3]): 78.8% | Activity (Trichoderma viride [4]): 61.5% | Activity (Guignardia aesculi [5]): 20.7% | Activity (Guignardia aesculi [6]): 85.3% | Activity (Guignardia aesculi [7]): 64% | Activity (Alternaria dianthi [8]): 77% | Activity [9]: 66.9% | Activity (Polyporus [10]): 93.6% | Activity (Botrytis [11]): 64.6% | Activity (Alternaria alternata [12]): 86.8% | Activity (Aspergillus niger [13]): 50% | Activity (Fusarium basilici [14]): 87.8% | Activity (Fulvia fulva [15]): 78.3% | Activity (Fusarium basilici [16]): 59% | Activity (Alternaria dianthi [17]): 64.9% | Activity (Globisporangium ultimum [18]): 88.4% | Activity (Polyporus [19]): 86.2% | Activity [20]: 76.1% | Activity (Globisporangium ultimum [21]): 81.6% | Activity (Trichoderma viride [22]): 70.4% | Activity [23]: 91.8% | Activity (Fusarium basilici [24]): 76.4% | Activity [25]: 83.3% | Activity (Rhizopus stolonifer [26]): 82% | Activity (Fulvia fulva [27]): 60.8% | Activity (Alternaria dianthi [28]): 89.5% | Activity (Penicillium expansum [29]): 68.8% | Activity (Guignardia aesculi [30]): 46.5% | Activity (Penicillium expansum [31]): 48.4% | Activity (Globisporangium ultimum [32]): 78% | Activity (Aspergillus niger [33]): 73.2% | Activity [34]: 71.3% | Activity (Penicillium expansum [35]): 29.9% | Activity (Guignardia aesculi [36]): 84.6% | Activity (Alternaria alternata [37]): 80.2% | Activity (Fulvia fulva [38]): 88.6% | Activity (Rhizopus stolonifer [39]): 68.1% | Activity (Alternaria alternata [40]): 58.5% | Activity (Guignardia aesculi [41]): 33.8% | Activity (Aspergillus niger [42]): 68.6%
